From ChEMBL document CHEMBL1759938, “Antioxidant xanthone derivatives induce cell cycle arrest and apoptosis and enhance cell death induced by cisplatin in NTUB1 cells associated with ROS” (Eur J Med Chem, 2011)
pIC50: −log10 of the molar value. Activity calls are given as the source filed them. No cut-off for these calls is given here.

Key:
[1] = Antioxidant activity assessed as ABTS radical scavenging activity; type: functional; details: for pIC50: read-out: IC50
Outline: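 ABTS (7 mM in deionized water) was mixed with 2.45 mM potassium persulfate to form the radical cation. 180 µL of this solution was combined with 40 µL of sample, and absorbance was read at 630 nm. Vitamin E served as positive control. Mean ± s.e.m., n = 3.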

[2] = target: Xanthine dehydrogenase/oxidase (Homo sapiens, UniProt P47989); experiment: Inhibition of xanthine oxidase activity assessed as uric acid formation pretreated for 15 mins before substrate addition measured after 5 mins; details: for inhibition (INH): 5 min
Chain of Xanthine dehydrogenase/oxidase (P47989 whole entry): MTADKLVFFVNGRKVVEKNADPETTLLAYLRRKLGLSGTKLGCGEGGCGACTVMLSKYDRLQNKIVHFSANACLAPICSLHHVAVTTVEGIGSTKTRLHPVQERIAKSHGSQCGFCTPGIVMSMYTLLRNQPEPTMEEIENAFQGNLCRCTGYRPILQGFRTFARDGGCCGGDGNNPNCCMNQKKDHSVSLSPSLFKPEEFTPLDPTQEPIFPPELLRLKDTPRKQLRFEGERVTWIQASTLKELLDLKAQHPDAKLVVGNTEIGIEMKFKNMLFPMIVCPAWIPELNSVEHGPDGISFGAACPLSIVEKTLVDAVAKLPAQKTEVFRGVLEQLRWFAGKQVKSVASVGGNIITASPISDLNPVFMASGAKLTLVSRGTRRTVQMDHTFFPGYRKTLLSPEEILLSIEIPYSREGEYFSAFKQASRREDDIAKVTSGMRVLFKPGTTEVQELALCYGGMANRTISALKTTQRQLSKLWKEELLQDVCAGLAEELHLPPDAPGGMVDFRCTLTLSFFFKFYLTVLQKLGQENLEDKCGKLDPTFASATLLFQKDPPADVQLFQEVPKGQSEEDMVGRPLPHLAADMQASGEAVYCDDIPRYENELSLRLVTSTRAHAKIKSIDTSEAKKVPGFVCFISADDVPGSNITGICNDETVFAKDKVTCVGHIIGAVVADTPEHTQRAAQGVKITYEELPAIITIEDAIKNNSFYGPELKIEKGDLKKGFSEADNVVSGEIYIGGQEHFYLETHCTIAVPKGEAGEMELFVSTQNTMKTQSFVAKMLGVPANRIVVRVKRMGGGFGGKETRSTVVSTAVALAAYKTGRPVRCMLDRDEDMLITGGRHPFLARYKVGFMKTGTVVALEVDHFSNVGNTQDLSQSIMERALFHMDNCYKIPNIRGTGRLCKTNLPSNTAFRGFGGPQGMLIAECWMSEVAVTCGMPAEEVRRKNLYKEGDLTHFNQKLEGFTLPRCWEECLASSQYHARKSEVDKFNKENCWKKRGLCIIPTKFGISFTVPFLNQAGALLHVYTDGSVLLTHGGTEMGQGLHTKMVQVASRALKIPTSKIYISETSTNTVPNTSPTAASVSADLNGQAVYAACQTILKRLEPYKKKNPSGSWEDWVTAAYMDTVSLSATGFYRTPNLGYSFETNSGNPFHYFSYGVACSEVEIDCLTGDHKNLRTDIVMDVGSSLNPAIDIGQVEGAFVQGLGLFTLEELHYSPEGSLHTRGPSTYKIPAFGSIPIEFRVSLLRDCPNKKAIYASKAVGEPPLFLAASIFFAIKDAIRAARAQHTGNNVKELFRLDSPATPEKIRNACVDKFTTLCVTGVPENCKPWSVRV

[3] = Antioxidant activity against oxide-induced pBR322 DNA damage at 300 uM by agarose gel electrophoresis; type: functional
Outline: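 Supercoiled pBR322 plasmid DNA (500 ng) in phosphate buffer pH 7.4, exposed for 20 min to superoxide generated by xanthine/xanthine oxidase, with or without test agent at 300 µM. SOD and quercetin were positive controls. Strand breaks were resolved by gel electrophoresis.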

[4] = Cytotoxicity against human SV-HUC1 cells at 0.3 to 50 uM after 72 hrs by MTT assay; type: cell-based; details: sv-huc1, 72 h
Outline: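 SV-HUC1 cells (SV40-immortalized human uroepithelium), grown in F12 with 10% FBS, were seeded at 1 × 10³ cells/well and left overnight. Graded concentrations were applied for 72 h at 37 °C. Read-out was MTT formazan dissolved in DMSO, absorbance at 540 nm. Viability is expressed relative to untreated control. Mean ± S.D., n = 3.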

[5] = Induction of apoptosis in human NTUB1 cells assessed as increase in ROS level at 20 to 40 uM after 24 hrs by flow cytometry relative to control; type: functional
Outline: (§1)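 NTUB1 cells in 6-well plates were treated for 24 h at 20 or 40 µM. Controls were 1 mM NAC and 10 µM cisplatin. 10 µM DCFH-DA was added 30 min before harvest; cells were then trypsinized and washed in PBS. DCF green fluorescence was read by flow cytometry through a 525 nm band-pass filter and expressed relative to control. Mean ± S.D., n = 3.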

[6] = tested on: NTUB1; experiment: Induction of apoptosis in human NTUB1 cells assessed as increase in ROS level at 40 uM after 24 hrs by flow cytometry; type: functional, cell-based; outline: as §1
[7] = Cytotoxicity against human NTUB1 cells after 72 hrs by MTT assay; type: functional, cell-based; details: NTUB1, 72 h
Outline: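 NTUB1 cells in RPMI 1640 with 10% FBS were seeded at 1 × 10³ cells/well and left overnight at 37 °C. They were then exposed to graded concentrations for 72 h. MTT was added; plates were spun, the medium removed and DMSO added, and absorbance read at 540 nm. Viability is the ratio to untreated control, and IC50 was taken from the curve. Mean ± S.D., n = 3.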

[8] = Cell cycle arrest in human NTUB1 cells assessed as accumulation in subG1 phase at 60 uM after 24 hrs using propidium iodide by FACS analysis; type: functional, cell-based
Outline: (§2)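 NTUB1 bladder carcinoma cells (3 × 10⁵ or 8 × 10⁵ per 10 cm dish) were exposed to 40 or 60 µM for 24 h. Cells were trypsinized, fixed in ice-cold methanol at −20 °C overnight, and stained with 50 µg/mL propidium iodide for 30 min at room temperature. DNA content was measured by flow cytometry, with the sub-G1 fraction taken as apoptosis. Three independent experiments.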

[9] = Cell cycle arrest in human NTUB1 cells assessed as accumulation in subG1 phase at 40 uM after 24 hrs using propidium iodide by FACS analysis; type: functional, cell-based; outline: as §2
[10] = tested on: NTUB1; experiment: Induction of apoptosis in human NTUB1 cells assessed as increase in ROS level at 20 uM after 24 hrs by flow cytometry; type: functional, cell-based; outline: as §1

Molecule | pIC50 [1] | pIC50 [2] | inhibition (INH) [2] | Activity [3] | other results
O=c1c2ccc(O)cc2oc2cc(OCCCN3CCCC3)ccc12 | 4.05 | 4.16 | Dose-dependent effect | Active | 
O=c1c2ccc(O)cc2oc2cc(OCCCN3CCCCC3)ccc12 | 4.16 | 4.08 | Dose-dependent effect | Active | Activity [4]: Non-toxic; Activity [5]: 250%; Activity [6]: Active; pIC50 [7]: 4.45; Activity [8]: Active
O=c1c2ccccc2oc2cc(OCCCN3CCCC3)ccc12 |  | 4.18 | Dose-dependent effect | Active | IC50 [1]: Not Active
VITAMIN E | 4.11 |  |  |  | 
O=c1c2ccccc2oc2cc(OCCCN3CCNCC3)ccc12 | 4.12 | 3.96 | Dose-dependent effect | Active | 
Oc1ncnc2[nH]ncc12 [ALLOPURINOL] |  |  | Dose-dependent effect |  | 
CN1CCN(CCCOc2ccc3c(=O)c4ccccc4oc3c2)CC1 | 3.82 | 4.33 | Dose-dependent effect | Active | 
O=c1c2ccccc2oc2cc(OCCCN3CCCCC3)ccc12 | 4.05 | 4.42 | Dose-dependent effect | Active | Activity [5]: 250%; Activity [9]: Active; pIC50 [7]: 4.51; Activity [10]: Active
CCN(CC)CCCOc1ccc2c(=O)c3ccccc3oc2c1 | 4.07 | 4.25 | Dose-dependent effect | Active | 

More lines, main results first:

pIC50 [1] | pIC50 [2] | inhibition (INH) [2] | Molecule | Activity [3] | other results
3.97 | 4.20 | Dose-dependent effect | O=c1c2ccc(O)cc2oc2cc(OCCCNC3CC3)ccc12 | Active | 
4.19 | 4.04 | Dose-dependent effect | O=c1c2ccc(O)cc2oc2cc(OCCCN3CCNCC3)ccc12 |  | 
4.12 | 4.35 | Dose-dependent effect | CN1CCN(CCCOc2ccc3c(=O)c4ccc(O)cc4oc3c2)CC1 |  | 
3.98 | 4.14 | Dose-dependent effect | O=c1c2ccc(O)cc2oc2cc(OCCCNC3CCCCC3)ccc12 | Active | 
4.09 | 4.27 | Dose-dependent effect | CCN(CC)CCCOc1ccc2c(=O)c3ccc(O)cc3oc2c1 |  | 
